Active and inactive are the calls of the source. No cut-off for these calls is given here.
Columns and labels:
Camelpox virus [1] = test: Antiviral activity against Camelpox virus CML1 infected in HEL299 cells assessed as reduction in viral titer after 6 days postinfection by virus yield reduction assay; type: functional; details: for EC99: CML1, HEL 299, 144 h; for Activity: HEL 299
[2] = Cytotoxicity against human PHK after 4 days by Z1 Coulter counting analysis; details: PHK cells
Procedure, shortened: (§1)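 Cell growth inhibition: HEL cells were seeded at 3.5 × 10³ per well and PHKs at 5 × 10³ per well. Serial dilutions were added in duplicate after 1 day (HEL) or 3 days (PHK). After 4 days with compound, cells were trypsinized and counted with a Coulter counter (8 μm lower limit). CC50 is the concentration reducing growth by 50%, mean ± SD of at least two experiments.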

Camelpox virus [3] = test: Antiviral activity against Camelpox virus CML14 infected in HEL299 cells assessed as inhibition of virus-induced cytopathic effect after 6 days by Giemsa staining; type: functional, organism-based; details: CML14, HEL 299, 144 h
Camelpox virus [4] = test: Antiviral activity against Camelpox virus CML14 infected in human PHK assessed as inhibition of virus-induced cytopathic effect after 6 days by Giemsa staining; type: functional, organism-based; details: CML14, 144 h
[5] = Selectivity index, ratio of CC50 for HEL299 cells to EC50 for Camelpox virus CML1 infected in HEL299 cells; type: toxicity, cell-based, HEL 299; details: human, HEL299 cells; read-out: Ratio CC50/IC50
Camelpox virus [6] = test: Antiviral activity against Camelpox virus CML14 infected in human PHK assessed as reduction in viral titer after 6 days postinfection by virus yield reduction assay; type: functional; details: for EC99: CML14, 144 h
[7] = Selectivity index, ratio of CC50 for HEL299 cells to EC50 for Camelpox virus CML14 infected in HEL299 cells; type: toxicity, cell-based, HEL 299; details: human, HEL299 cells; read-out: Ratio CC50/IC50
Camelpox virus [8] = test: Antiviral activity against Camelpox virus CML1 infected in human PHK assessed as reduction in viral titer after 6 days postinfection by virus yield reduction assay; type: functional; details: for EC99: CML1, 144 h
Camelpox virus [9] = test: Antiviral activity against Camelpox virus CML1 infected in HEL299 cells assessed as inhibition of virus-induced cytopathic effect after 6 days by Giemsa staining; type: functional, organism-based; details: CML1, HEL 299, 144 h
Camelpox virus [10] = test: Antiviral activity against Camelpox virus CML1 infected in human PHK assessed as inhibition of virus-induced cytopathic effect after 6 days by Giemsa staining; type: functional, organism-based; details: CML1, 144 h
[11] = Cytotoxicity against HEL299 cells after 4 days by Z1 Coulter counting analysis; type: cell-based, HEL 299; details: human, HEL299 cells; procedure, shortened: as §1
[12] = Selectivity index, ratio of CC50 for human PHK to EC50 for Camelpox virus CML14 infected in human PHK
Camelpox virus [13] = test: Antiviral activity against Camelpox virus CML14 infected in HEL299 cells assessed as reduction in viral titer after 6 days postinfection by virus yield reduction assay; type: functional; details: for EC99: CML14, HEL 299, 144 h; for Activity: HEL 299
Camelpox virus [14] = test: Antiviral activity against Camelpox virus CML1 infected in differentiated human PHK raft culture assessed as reduction in viral titer determined in HEL299 cells treated after 7 days postinfection by virus yield reduction assay; type: functional; details: CML1, HEL 299, 168 h
[15] = Selectivity index, ratio of CC50 for human PHK to EC50 for Camelpox virus CML1 infected in human PHK
Camelpox virus [16] = test: Antiviral activity against Camelpox virus CML14 infected in human PHK assessed as suppression of viral replication at 73 uM after 6 days postinfection by virus yield reduction assay; type: functional, organism-based
Camelpox virus [17] = test: Antiviral activity against Camelpox virus CML1 infected in human PHK assessed as suppression of viral replication at 73 uM after 6 days postinfection by virus yield reduction assay; type: functional, organism-based
[18] = Cytotoxicity against differentiated epithelium of human PHK raft culture at 76 uM after 4 days by Z1 Coulter counting analysis; details: 96 h
Camelpox virus [19] = test: Antiviral activity against Camelpox virus CML1 infected in HEL299 cells assessed as suppression of viral replication at 73 uM after 6 days postinfection by virus yield reduction assay; type: functional, organism-based; details: HEL 299
Camelpox virus [20] = test: Antiviral activity against Camelpox virus CML1 infected in human PHK raft culture assessed as complete protection of differentiated cells against viral replication at 72 uM after 7 days postinfection; type: functional, organism-based
Camelpox virus [21] = test: Antiviral activity against Camelpox virus CML14 infected in HEL299 cells assessed as suppression of viral replication at 73 uM after 6 days postinfection by virus yield reduction assay; type: functional, organism-based; details: HEL 299
Camelpox virus [22] = test: Antiviral activity against Camelpox virus CML1-induced cytopathic effect in human PHK raft culture assessed as full protection of differentiated epithelium at 164uM treated after 7 days postinfection; type: functional, organism-based

SMILES: C[C@H](COC1=CC(N)N(O)C(N)=N1)OCP(=O)(O)O (stereo partly specified)
- EC99 (Camelpox virus [1]): 9.5 µM
- Activity (Camelpox virus [1]): Dose-dependent effect
- CC50 at 96 h [2]: 5 µM
- EC50 (Camelpox virus [3]): 2 µM
- EC50 (Camelpox virus [4]): 4.6 µM
- selectivity ratio [5]: 99
- Activity (Camelpox virus [6]): Dose-dependent effect
- EC99 (Camelpox virus [6]): 9.5 µM
- selectivity ratio [7]: 82
- Activity (Camelpox virus [8]): Dose-dependent effect
- EC99 (Camelpox virus [8]): 9.5 µM
- EC50 (Camelpox virus [9]): 1.6 µM
- EC50 (Camelpox virus [10]): 3.9 µM
- CC50 at 96 h [11]: 162 µM
- Ratio CC50/IC50 [12]: 1
- EC99 (Camelpox virus [13]): 9.5 µM
- Activity (Camelpox virus [13]): Dose-dependent effect
- EC99 (Camelpox virus [14]): 5 µM
- Ratio CC50/IC50 [15]: 1

SMILES: Nc1ncnc(=O)n1C[C@H]1COP(=O)(O)CO1
- Activity (Camelpox virus [1]): Dose-dependent effect
- CC50 at 96 h [2]: 34 µM
- EC50 (Camelpox virus [3]): 3 µM
- EC50 (Camelpox virus [4]): 14.8 µM
- selectivity ratio [5]: 33
- Activity (Camelpox virus [6]): Dose-dependent effect
- Activity (Camelpox virus [16]): Active
- selectivity ratio [7]: 48
- Activity (Camelpox virus [17]): Active
- Activity [18]: Non-toxic
- Activity (Camelpox virus [8]): Dose-dependent effect
- Activity (Camelpox virus [19]): Active
- Activity (Camelpox virus [20]): Active
- EC50 (Camelpox virus [9]): 4.3 µM
- EC50 (Camelpox virus [10]): 18 µM
- CC50 at 96 h [11]: 143 µM
- Ratio CC50/IC50 [12]: 2
- Activity (Camelpox virus [13]): Dose-dependent effect
- EC99 (Camelpox virus [14]): 67 µM
- Ratio CC50/IC50 [15]: 2
- Activity (Camelpox virus [21]): Active

SMILES: Nc1ncnc2c1ncn2C[C@@H](CO)OCP(=O)(O)O
- Activity (Camelpox virus [1]): Dose-dependent effect
- CC50 at 96 h [2]: 1 µM
- EC50 (Camelpox virus [3]): 0.5 µM
- EC50 (Camelpox virus [4]): 1.4 µM
- selectivity ratio [5]: 66
- Activity (Camelpox virus [6]): Dose-dependent effect
- EC99 (Camelpox virus [6]): 2 µM
- selectivity ratio [7]: 60
- Activity (Camelpox virus [8]): Dose-dependent effect
- EC50 (Camelpox virus [9]): 0.5 µM
- EC50 (Camelpox virus [10]): 1 µM
- CC50 at 96 h [11]: 32 µM
- Ratio CC50/IC50 [12]: 1
- EC99 (Camelpox virus [13]): 1 µM
- Activity (Camelpox virus [13]): Dose-dependent effect
- Ratio CC50/IC50 [15]: 1

SMILES: Nc1ccn(C[C@H]2COP(=O)(O)CO2)c(=O)n1 [CYCLIC CIDOFOVIR]
- EC99 (Camelpox virus [1]): 64 µM
- Activity (Camelpox virus [1]): Dose-dependent effect
- CC50 at 96 h [2]: 17 µM
- EC50 (Camelpox virus [3]): 8.8 µM
- EC50 (Camelpox virus [4]): 9.1 µM
- selectivity ratio [5]: 55
- Activity (Camelpox virus [6]): Dose-dependent effect
- selectivity ratio [7]: 38
- Activity (Camelpox virus [22]): Active
- Activity (Camelpox virus [8]): Dose-dependent effect
- EC99 (Camelpox virus [8]): 59 µM
- EC50 (Camelpox virus [9]): 6.1 µM
- EC50 (Camelpox virus [10]): 7.2 µM
- CC50 at 96 h [11]: 335 µM
- Ratio CC50/IC50 [12]: 2
- Activity (Camelpox virus [13]): Dose-dependent effect
- EC99 (Camelpox virus [14]): 38 µM
- Ratio CC50/IC50 [15]: 2

SMILES: Nc1ncnc2c1ncn2C[C@H]1COP(=O)(O)CO1
- EC99 (Camelpox virus [1]): 3 µM
- Activity (Camelpox virus [1]): Dose-dependent effect
- CC50 at 96 h [2]: 3 µM
- EC50 (Camelpox virus [3]): 0.1 µM
- EC50 (Camelpox virus [4]): 3.1 µM
- selectivity ratio [5]: 393
- Activity (Camelpox virus [6]): Dose-dependent effect
- EC99 (Camelpox virus [6]): 6 µM
- selectivity ratio [7]: 441
- Activity (Camelpox virus [8]): Dose-dependent effect
- EC50 (Camelpox virus [9]): 0.2 µM
- EC50 (Camelpox virus [10]): 1.6 µM
- CC50 at 96 h [11]: 63 µM
- Ratio CC50/IC50 [12]: 1
- EC99 (Camelpox virus [13]): 2 µM
- Activity (Camelpox virus [13]): Dose-dependent effect
- Ratio CC50/IC50 [15]: 2

Source: ChEMBL document CHEMBL1137668, “Activities of several classes of acyclic nucleoside phosphonates against camelpox virus replication in different cell culture models” (Antimicrob Agents Chemother, 2007)
